The record followed here is PubChem BioAssay AID2152 (The Scripps Research Institute Molecular Screening Center, 2009).

Out of some 2,300 compounds screened, about 25 (1%) were called active. This excerpt belongs to a sample that is enriched for actives. Unmarked numbers belong to inactive results.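 How the source made its calls: active means mean inhibition over three replicate wells above the hit threshold derived in the earlier primary screen (cut at about 45% in these data); inactive means the rest.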

In the assay the test system is Hepatitis C virus core protein (core106 dimerization). As to the kind of experiment: inhibitors of HCV core protein dimerization, confirmation, biochemical, TR-FRET, triplicate (AID 2152).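 Further: 0% = DMSO wells and 100% = unlabelled core106 competitor control.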 The note with it: TR-FRET GST-/Flag-core106 dimerization, HTRF; at 5 µM; hits give high values. In short, it runs like this: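 Test system – GST- and Flag-tagged HCV core106 peptides, dimerization via antibody TR-FRET · Amount – 17 nM Flag- plus 13.5 nM GST-core106 · Schedule – 4 h incubation, 22.5 °C · Compound dosing – one 5 µM dose, 0.5% DMSO · Detection – TR-FRET, 340 nm excitation, 671/617 nm emission · Reagent – Eu(K)-anti-GST plus XL665-anti-FLAG antibodies · Read-out basis – percent inhibition from emission ratio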
As usually defined, the inhibition is the relative decrease from the control value, in per cent. Regarding `COc1cc(C(=O)NCC(=O)OCC(=O)c2cccc3ccccc23)cc(OC)c1OC`, the inhibition is -3.85%.

On to `Cc1c(C(=O)Nc2ccc(Cl)cc2)c2ccccn2c1C(=O)c1ccc([N+](=O)[O-])cc1`, for which the inhibition was -5.31%.

Regarding `O=C(NC(=S)Nc1ccc(-c2ccc(CO)o2)cc1)c1cccs1`, the inhibition was -8.29%.

Take `O=C(COC(=O)c1ccccc1Oc1ccccc1)NCc1ccco1`: the inhibition was -1.91%.

On to `CC[C@@H](C)CN1C(=O)N[C@@H](c2ccccc2)C(C(C)=O)=C1C`, for which the inhibition is 5.08%.

As for `Cc1cc([N+](=O)[O-])cc2c1NC(c1ccccn1)C1CC=CC21` (centres undefined), the inhibition was 8.17%.

Regarding `CC(=O)NS(=O)(=O)c1ccc(NC(=O)c2cc(-c3ccc(C)c(C)c3)nc3ccccc23)cc1`, the inhibition was 5.8%.

Consider `COc1ccccc1C(CCN(Cc1cccs1)C(C)=O)c1ccco1` (centres undefined), for which the inhibition was -3.29%.

With `CC1CC1C(=O)Nc1nc(-c2cccs2)c(-c2cccs2)s1` (centres undefined), the inhibition is 7.18%.

As for `N=c1c(C(=O)NCc2ccco2)cc2c(=O)n3ccccc3nc2n1Cc1ccc(Cl)cc1`, the inhibition is 9.28%.

For `O=C(NNC(=O)c1cccc(-n2cccc2)c1)c1ccc(F)cc1`, the inhibition is 9.23%.

Consider `Cc1cc(-c2csc(NC(=O)c3cc4ccccc4o3)n2)c(C)n1C`, for which the inhibition was 22.5%.

Take `O=C(Nc1ccc2c(c1)OCO2)c1cc(-c2cccnc2)nc2ccccc12`: the inhibition is -0.48%.

As to `O=C(CN(c1ccc(Cl)c(C(F)(F)F)c1)S(=O)(=O)c1ccccc1)N/N=C/c1cccc2c1OCCO2`, the inhibition was -4.47%.

Turning to `COC(=O)/C=c1/s/c(=C(\C#N)C(=O)NCc2ccco2)n(-c2ccc(C)cc2)c1=O`, the inhibition was -4.05%.

In the case of `CC1CCCCC12NC(=O)N(CC(=O)c1ccc[nH]1)C2=O` (centres undefined), the inhibition is -2.48%.

In the case of `COc1ccc(C(=O)[C@H]2[C@H]3C(=O)N(c4ccc(C)cc4)C(=O)[C@H]3C3C=CC=NN32)cc1` (some centres undefined), the inhibition was 2.52%.

Take `CSc1nc(N(C)CCO)c2sc3nc(-c4ccco4)c4c(c3c2n1)CCC4`: the inhibition is -23.5%.

As to `C=CCn1c(C)cc(C(=O)COC(=O)c2ccc3c(c2)NC(=O)CS3)c1C`, the inhibition is -0.86%.

Take `N#CC(=C1CCCC1)c1nc(-c2ccccc2O)cs1`: the inhibition was -2%.

Consider `c1ccc(-c2cc(-c3nn4c(-c5ccco5)nnc4s3)c3ccccc3n2)cc1`, for which the inhibition was 16.7%.

Take `Cc1oc(-c2ccc(Cl)cc2)cc1-c1nn2c(-c3ccoc3C)nnc2s1`: the inhibition was 52.5% (active).

For `C=CCN1C=C2C(=O)C(C)(OC(=O)CCc3ccccc3)C(=O)C=C2C=C1c1ccc(C#N)cc1` (centres undefined), the inhibition was 0.52%.

Take `O=C(/C=C/c1ccc(Br)o1)OCc1nc2ccsc2c(=O)[nH]1`: the inhibition was 46% (active).

For the molecule `CCOc1cc(/C=N\NC(=O)c2ccc(NC(=O)C(C)(C)C)cc2)ccc1OC(=O)c1cccc(C)c1`, the inhibition was -6.21%.

For the molecule `NC(=O)c1ccsc1NC(=O)COC(=O)/C=C/c1ccc([N+](=O)[O-])cc1`, the inhibition was 7.73%.

Regarding `C/C=C\C=C/C(=O)Nc1cccc(C2=NOC3(C2)C[C@@H](C(N)=O)N(C(=O)/C=C/CC)C3)c1` (some centres undefined), the inhibition was 5.44%.

On to `COc1cc(-c2cc(C(=O)OCC(=O)Nc3ccc4c(c3)OCO4)c3ccccc3n2)cc(OC)c1OC`, for which the inhibition is 4.02%.

As to `O=C1CC(c2ccco2)Cc2nc(N3CCc4ccccc4C3)ncc21` (centres undefined), the inhibition was 0.9%.

For the molecule `COc1ccc(CC(=O)Nc2ccc(-c3nnc(-c4ccccc4)o3)cc2)cc1`, the inhibition was 11.4%.

Turning to `COc1ccc(-c2cc(OC(=O)c3ccc(F)cc3)c3c(C)oc(C)c3c(=O)c2)cc1`, the inhibition is 0.02%.

As for `CCN(CC(=O)Nc1ccc(OC)cc1)C(=O)Cc1cccs1`, the inhibition was 6.25%.

`COc1cccc(NC(=O)c2cc(-c3ccc(C)o3)nc3ccccc23)c1`: the inhibition is -3.59%.

Regarding `Cc1cccc(N2CC(C(=O)Nc3nnc(SCc4ccccn4)s3)CC2=O)c1` (centres undefined), the inhibition was 21.3%.

With `CCCCn1c(SCC(=O)Nc2cc(C)on2)nc2ccccc2c1=O`, the inhibition is 54.9% (active).

On to `Cc1ccc(Cn2c(C(C)Nc3nc(-c4ccc(Cl)c([N+](=O)[O-])c4)cs3)nc3cc(C(F)(F)F)ccc32)cc1` (centres undefined), for which the inhibition is 5.29%.

For `C=C(NC(=O)C(=C)NC(=O)c1csc(C2=NC3c4csc(n4)C4NC(=O)c5csc(n5)C([C@@](C)(O)C(C)O)NC(=O)C5CSC(=N5)/C(=C\C)NC(=O)C(C(C)O)NC(=O)c5csc(n5)[C@]3(CC2)NC(=O)C(C)NC(=O)C(=C)NC(=O)C(C)NC(=O)C(C(C)CC)NC2C=Cc3c(C(C)O)cc(nc3C2O)C(=O)OC4C)n1)C(N)=O` (some centres undefined), the inhibition is 47.5% (active).

For the molecule `COc1ccc(C2=NN(c3nc(-c4ccccc4)c(CC(=O)O)s3)C(c3ccco3)C2)cc1` (centres undefined), the inhibition was 51.3% (active).

Turning to `CC(C)Cc1nc(N2CCN(C(=O)c3ccco3)CC2)c(C#N)c2c1CCC2`, the inhibition is -9.13%.

Regarding `COc1ccccc1NC(=O)c1ccc(SCC(=O)NCc2ccccc2Cl)c([N+](=O)[O-])c1`, the inhibition is -1.75%.

Take `O=C(CN1CCN(c2ccc(F)cc2)CC1)NC(=O)NCc1ccco1`: the inhibition is -6.85%.

Take `C=CCn1c(C)cc(C2=NNC(=Nc3ccc(C)cc3)SC2)c1C`: the inhibition is -4.54%.

As to `CCCN(CCC)C(=O)c1cc(-c2ccc3c(c2)OCO3)nc2ccccc12`, the inhibition was -2.46%.

`O=C(N/N=C/c1ccc([N+](=O)[O-])o1)c1cn(-c2ccccc2)nc1-c1ccc(Cl)cc1`: the inhibition is -1.11%.

For `Cc1cc(C)c2nc(-c3ccccn3)cc(C(=O)Nc3ccc(S(=O)(=O)Nc4cc(C)on4)cc3)c2c1`, the inhibition is 14.4%.

On to `COc1ccccc1Nc1ncc(-c2cccs2)s1`, for which the inhibition is -8.18%.

Turning to `Cc1ccc(-c2csc(C3=C(O)CN(NC(=O)c4ccc([N+](=O)[O-])cc4)C3=N)n2)cc1`, the inhibition is 6.2%.

For the molecule `N#Cc1c(-c2ccco2)cc(-c2ccccn2)nc1N`, the inhibition was 3.09%.

With `O=C(O)C1Nc2c(O)cccc2C2C=CCC12` (centres undefined), the inhibition is 53.8% (active).

On to `CN(C)c1ccc(/C=C/C=C2/SC(=S)N(c3ccccc3)C2=O)cc1`, for which the inhibition was -12.6%.

On to `CC1(O)C(=O)C=C2C=C(c3ccc(C#N)cc3)OC=C2C1=O` (centres undefined), for which the inhibition is 55% (active).

Consider `CNC(=O)COC(=O)c1cc(-c2ccco2)nc2ccccc12`, for which the inhibition was 12.2%.

Consider `O=C(Cn1c(=O)c2c(ncn2C2CCCC2)n(Cc2ccccc2)c1=O)N1CCc2ccccc21`, for which the inhibition is 5.72%.

`CCOC(=O)c1ccc(NC(=O)COc2ccc(-n3cnnn3)cc2)cc1`: the inhibition is 3.21%.

Consider `Cc1ccc(C)c(S(=O)(=O)N2CCC(c3nc4c(nnn4Cc4ccc5c(c4)OCCO5)c(=O)[nH]3)CC2)c1`, for which the inhibition was 7.31%.

With `Cc1cc(C#N)c(C)n1-c1cc(S(=O)(=O)N2CCOCC2)ccc1N1CCCC1`, the inhibition is 2.12%.

With `CCOC(=O)C1=C(c2ccccc2)NC(=S)NC1c1cc([N+](=O)[O-])ccc1OC` (centres undefined), the inhibition is -1.99%.

As to `O=C(NCc1cccnc1)c1ccc(COc2cccc3ccccc23)o1`, the inhibition is 4.61%.

Take `COc1ccc(C(=S)N2CCOCC2)cc1OC(=O)c1cc([N+](=O)[O-])c(C)c([N+](=O)[O-])c1`: the inhibition is 3.86%.

For `Cc1csc(SCC(=O)Nc2sc3c(c2C#N)CCC3)n1`, the inhibition was -4.85%.

As for `COc1ccc(C=O)cc1COc1ccc(F)cc1F`, the inhibition was -6.06%.

With `Cc1cc(Br)c2nc3c(c(C(=O)O)c2c1)CCCCC3`, the inhibition is 46.4% (active).

As for `Cc1ccc(C)c(NC(=O)CN(C)C(=O)c2cccc(-n3cccc3)c2)c1`, the inhibition is 4.94%.

`O=C(COc1ccc([N+](=O)[O-])cc1)Nc1nnc(-c2cccnc2)s1`: the inhibition was 16.4%.

Consider `CCCCN(C(=O)c1cc(-c2ccco2)nc2ccccc12)c1c(N)n(CCCC)c(=O)[nH]c1=O`, for which the inhibition was -1.63%.

Regarding `Cc1ccc(NC(=O)Nc2nnc(Cc3ccc([N+](=O)[O-])cc3)s2)cc1`, the inhibition is 6.61%.

With `C/C=C\C=C/C(=O)Nc1cccc(C2=NOC3(C2)C[C@@H](C(N)=O)N(C(=O)[C@H]2CCC(=O)N2)C3)c1` (some centres undefined), the inhibition was -14.3%.

Take `COc1ccc(CC(=O)OCC(=O)Nc2ncc(Cl)cc2Cl)cc1`: the inhibition is -1.83%.

As to `CCCN(CCC)C(=O)CC(c1ccc(F)cc1)c1ccco1` (centres undefined), the inhibition was -2.6%.

For the molecule `O=C(Nc1nnc(-c2ccccc2Cl)o1)c1nc2ccccc2s1`, the inhibition was -8.09%.

In the case of `CCc1ccc(-c2csc(NC(=O)C3=NN(c4ccccc4)C(=O)CC3)n2)cc1`, the inhibition is -3.1%.

In the case of `Cc1oc(-c2ccc(F)cc2)cc1-c1nn2c(-c3ccoc3C)nnc2s1`, the inhibition is 20.6%.

Consider `COc1ccc(C(=O)N/C(=C/c2cccc3ccccc23)C(=O)NCCc2c[nH]c3ccccc23)cc1OC`, for which the inhibition was -0.16%.

With `COc1cc(OC)c(NC(=O)CN(C)S(=O)(=O)c2ccc(-c3ccc(=O)[nH]n3)s2)cc1Cl`, the inhibition was -0.24%.

Turning to `C=CCOc1ccc(-c2nc3c(c(=O)[nH]c(=O)n3Cc3ccccc3)n2CCCOC)cc1`, the inhibition was 3%.

For the molecule `O=C(Nc1ccc(NC(=S)NC(=O)C(c2ccccc2)c2ccccc2)cc1)c1ccccc1`, the inhibition was 5.69%.

As to `Cc1cc(C(=O)CSc2nnc(-c3ccc(OC(F)F)cc3)o2)c(C)n1Cc1cccs1`, the inhibition was -10.5%.

Regarding `Cc1cccc(N2CC(C(=O)Nc3nnc(SCC(=O)N4CCOCC4)s3)CC2=O)c1` (centres undefined), the inhibition is 11.4%.

For `O=C(O)C/C(=C\c1cc(Cl)c2c(c1)OCO2)c1nc2ccccc2s1`, the inhibition was 4.02%.
